Measurements as given in ChEMBL document CHEMBL1131193, “Selective tight binding inhibitors of trypanosomal glyceraldehyde-3-phosphate dehydrogenase via structure-based drug design” (J Med Chem, 1998).
pIC50: −log10 of the molar value.

Molecular target: not listed separately
Assay: Inhibitory activity measured for Glyceraldehyde-3-phosphate dehydrogenase (GAPDH) in Leishmania. mexicana; call rule not given here
Method in brief: (§1)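 Recombinant glycosomal GAPDH of L. mexicana, T. cruzi or T. brucei; human enzyme from erythrocytes. NADH formation followed at 340 nm, 21 °C, in 0.1 M triethanolamine-HCl pH 7.6 with DTT, NaN3, MgSO4, EDTA, 10 mM K2HPO4, 0.8 mM glyceraldehyde-3-phosphate, 0.19 mM NAD+, 5% DMSO. Reaction started with enzyme. IC50 from 0–1 min initial rates at ≥5 inhibitor levels versus DMSO control.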

| SMILES | pIC50 |
| --- | --- |
| OC[C@H]1O[C@@H](n2cnc3c(NCc4cccc5ccccc45)ncnc32)[C@H](O)[C@@H]1O | 3.82 |
| OC[C@H]1O[C@@H](n2cnc3c(NC4CCCCCC4)ncnc32)[C@H](O)[C@@H]1O | 2.74 |
| Nc1ccc(CNc2ncnc3c2ncn3[C@@H]2O[C@H](CO)[C@@H](O)[C@H]2O)cc1 | 2.51 |
| COc1cccc(C(=O)N[C@@H]2[C@H](O)[C@@H](CO)O[C@H]2n2cnc3c(N)ncnc32)c1 | 3.10 |
| Nc1ncnc2c1ncn2[C@@H]1O[C@H](CO)[C@@H](O)[C@H]1NC(=O)c1cc(O)c(O)c(O)c1 | 3.60 |
| Nc1ncnc2c1ncn2[C@@H]1O[C@H](CO)[C@@H](O)[C@H]1NC(=O)c1cccc(O)c1 | 3.07 |
| COc1cccc(C(=O)N[C@@H]2[C@H](O)[C@@H](CO)O[C@H]2n2cnc3c(N)ncnc32)c1O | 3.22 |
| COc1cc(C(=O)N[C@@H]2[C@H](O)[C@@H](CO)O[C@H]2n2cnc3c(N)ncnc32)ccc1O | 3.30 |
| COc1cccc(C(=O)N[C@@H]2[C@H](O)[C@@H](CO)O[C@H]2n2cnc3c(NCc4ccccc4C)ncnc32)c1 | 5.40 |
| COc1cccc(C(=O)N[C@@H]2[C@H](O)[C@@H](CO)O[C@H]2n2cnc3c(NCc4ccccc4)ncnc32)c1 | 4.80 |
| COc1cccc(C(=O)N[C@@H]2[C@H](O)[C@@H](CO)O[C@H]2n2cnc3c(NCc4cccc(C)c4C)ncnc32)c1 | 5.26 |
| COc1cccc(C(=O)N[C@@H]2[C@H](O)[C@@H](CO)O[C@H]2n2cnc3c(NCc4cc(C)ccc4C)ncnc32)c1 | 4.60 |
| Nc1ncnc2c1ncn2[C@@H]1O[C@H](CO)[C@@H](O)[C@H]1NC(=O)c1cc(O)cc(O)c1 | 3.19 |
| COc1cccc(C(=O)N[C@@H]2[C@H](O)[C@@H](CO)O[C@H]2n2cnc3c(NCc4ccccc4OC)ncnc32)c1 | 4.60 |
| COc1cccc(C(=O)N[C@@H]2[C@H](O)[C@@H](CO)O[C@H]2n2cnc3c(NC(=O)C(C)C)ncnc32)c1 | 2.92 |
| OC[C@H]1O[C@@H](n2cnc3c(NC4CCCc5ccccc54)ncnc32)[C@H](O)[C@@H]1O (some centres not stated) | 3.44 |
| Cc1cccc(CNc2ncnc3c2ncn3[C@@H]2O[C@H](CO)[C@@H](O)[C@H]2O)c1 | 3.15 |
| OC[C@H]1OC(n2cnc3c(NC(c4ccccc4)c4ccccc4)ncnc32)[C@H](O)[C@@H]1O (some centres not stated) | 3.62 |
| CC(CO)CCNc1ncnc2c1ncn2C1O[C@H](CO)[C@@H](O)[C@H]1O (some centres not stated) | 2.47 |
| CCC(C)CNc1ncnc2c1ncn2C1O[C@H](CO)[C@@H](O)[C@H]1O (some centres not stated) | < 2.27 |
| OCc1ccccc1Sc1ccccc1CNc1ncnc2c1ncn2C1O[C@H](CO)[C@@H](O)[C@H]1O (some centres not stated) | 3.47 |
| Nc1ncnc2c1ncn2[C@@H]1O[C@H](CO)[C@@H](O)[C@H]1O [ADENOSINE] | 1.30 |
| Cc1ccccc1CNc1ncnc2c1ncn2[C@@H]1O[C@H](CO)[C@@H](O)[C@H]1O [METRIFUDIL] | 3.15 |
| OC[C@H]1O[C@@H](n2cnc3c(NCc4ccccc4)ncnc32)[C@H](O)[C@@H]1O [N6-BENZYLADENOSINE] | 2.38 |
| OC[C@H]1O[C@@H](n2cnc3c(NC4CCCC4)ncnc32)[C@H](O)[C@@H]1O [N6-CYCLOPENTYLADENOSINE] | < 2.30 |
| CC(C)=CCNc1ncnc2c1ncn2[C@@H]1O[C@H](CO)[C@@H](O)[C@H]1O [RIBOPRINE] | < 2.30 |

Molecular target: not listed separately
Assay: Inhibitory activity was measured for Glyceraldehyde-3-phosphate dehydrogenase (GAPDH) in Leishmania. mexicana.

| SMILES | pIC50 |
| --- | --- |
| CC(C)CCNc1ncnc2c1ncn2[C@@H]1O[C@H](CO)[C@@H](O)[C@H]1O | 2.43 |

Molecular target: not listed separately
Assay: Inhibitory activity was measured for Glyceraldehyde-3-phosphate dehydrogenase in Trypanosoma brucei
Method in brief: as §1

| SMILES | pIC50 |
| --- | --- |
| COc1cccc(C(=O)N[C@@H]2[C@H](O)[C@@H](CO)O[C@H]2n2cnc3c(NCc4ccccc4C)ncnc32)c1 | 4.52 |
| COc1cccc(C(=O)N[C@@H]2[C@H](O)[C@@H](CO)O[C@H]2n2cnc3c(NCc4ccccc4)ncnc32)c1 | 3.66 |

Molecular target: not listed separately
Assay: Inhibitory activity was measured for Glyceraldehyde-3-phosphate dehydrogenase in Trypanosoma cruzi.
Method in brief: as §1

| SMILES | pIC50 |
| --- | --- |
| COc1cccc(C(=O)N[C@@H]2[C@H](O)[C@@H](CO)O[C@H]2n2cnc3c(NCc4ccccc4C)ncnc32)c1 | 4.52 |
| COc1cccc(C(=O)N[C@@H]2[C@H](O)[C@@H](CO)O[C@H]2n2cnc3c(NCc4ccccc4)ncnc32)c1 | 3.80 |

Molecular target: Glyceraldehyde-3-phosphate dehydrogenase (Homo sapiens, UniProt P04406)
Sequence (P04406 whole entry): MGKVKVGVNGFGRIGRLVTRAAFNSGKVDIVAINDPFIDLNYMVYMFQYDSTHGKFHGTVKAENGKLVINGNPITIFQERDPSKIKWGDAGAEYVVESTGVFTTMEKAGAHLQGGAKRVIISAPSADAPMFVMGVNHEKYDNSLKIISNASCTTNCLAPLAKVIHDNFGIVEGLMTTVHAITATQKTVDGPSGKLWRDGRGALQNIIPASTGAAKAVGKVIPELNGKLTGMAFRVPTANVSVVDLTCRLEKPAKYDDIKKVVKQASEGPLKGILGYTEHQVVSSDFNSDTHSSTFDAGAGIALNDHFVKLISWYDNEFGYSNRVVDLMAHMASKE
Assay: Inhibitory activity was measured for Glyceraldehyde-3-phosphate dehydrogenase in human(erythrocytes)
Format: cell-based
Method in brief: as §1

| SMILES | pIC50 |
| --- | --- |
| COc1cccc(C(=O)N[C@@H]2[C@H](O)[C@@H](CO)O[C@H]2n2cnc3c(NCc4ccccc4C)ncnc32)c1 | < 3.57 |
| COc1cccc(C(=O)N[C@@H]2[C@H](O)[C@@H](CO)O[C@H]2n2cnc3c(NCc4ccccc4)ncnc32)c1 | < 3.28 |

Tested on: GAPDH (Leishmania mexicana)
Assay: Inhibitory activity was measured for Glyceraldehyde-3-phosphate dehydrogenase (up to 10 mM

| SMILES | IC50 |
| --- | --- |
| CC(C)Nc1ncnc2c1ncn2[C@@H]1O[C@H](CO)[C@@H](O)[C@H]1O | Not Active |

Tested on: GAPDH (Leishmania mexicana)
Assay: as above
Remark: another data set of the same source

| SMILES | IC50 |
| --- | --- |
| CCCCCNc1ncnc2c1ncn2[C@@H]1O[C@H](CO)[C@@H](O)[C@H]1O | Not Active |
| CC(C)(C)Nc1ncnc2c1ncn2C1O[C@H](CO)[C@@H](O)[C@H]1O (some centres not stated) | Not Active |
| CCCC(C)Nc1ncnc2c1ncn2C1O[C@H](CO)[C@@H](O)[C@H]1O (some centres not stated) | Not Active |
